This is a sample that favours compounds with a hit; in the whole collection about 3% have one here.
Hsp70 act: Hsp70 transcriptional activators, primary screen, cell-based, HeLa, Hsp70 promoter luciferase, luminescence, 10 µM; 200,000 tested, 0.04% active; activation, % at 10 µM; HeLa Hsp70 promoter luciferase reporter; scaled: vehicle 0, proteasome-inhibitor control 100%; AID 1203, 2008;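 active means activation above the mean across all tested compounds plus 3 SD, cutoff set per campaign, cut at about 5.5% in these data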;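 further: 100% = MG132 at 30 µM as the positive control and 0% = DMSO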
NPY1 pot ag: NPY-Y1 receptor potentiators or agonists, primary screen, cell-based; activation, % at 3.6 µM; NPY-Y1 expressing cells, potentiator/agonist activation; Neuropeptide Y receptor type 1 (Homo sapiens), P25929; 220,000 tested, 0.37% active; in the data active means activation above about 33%, passing the limit was not always enough;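 further: cells stimulated with NPY at EC10 then isoproterenol at EC100; 0% = low agonist plus stimulus and 100% = saturating agonist plus stimulus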
NPY2 pot ag: NPY-Y2 potentiators or agonists, primary screen, cell-based. cells expressing NPY-Y2, potentiator/agonist read-out. AID 1359, 2008. activation, % at 3.6 µM. Neuropeptide Y receptor type 2 (Homo sapiens), P49146. 220,000 tested, 0.45% active; in the data active means activation above about 27%;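 further: cells stimulated with NPY near EC25 plus isoproterenol at EC100; 0% = vehicle plus submaximal agonist and 100% = vehicle plus saturating agonist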
Wee1 degr inh: Wee1 degradation inhibitors, primary screen, cell-based, HeLa, Wee1K328M-luciferase, luminescence. AID 1321, 2008. reporter increase, % at 5 µM. Wee1-like protein kinase (Homo sapiens), P30291. 220,000 tested, 1.2% active. HeLa Luc-Wee1K328M stability; 100% = proteasome inhibitor MG132 effect;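 active means activation above the mean of all tested compounds plus 3 SD, set per screening run, cut at about 8.8% in these data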;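 further: cells exposed to compound for 20 h before luminescence read; 0% = DMSO alone and 100% = MG132 at 30 µM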
Target sequence (P30291 whole entry K328M): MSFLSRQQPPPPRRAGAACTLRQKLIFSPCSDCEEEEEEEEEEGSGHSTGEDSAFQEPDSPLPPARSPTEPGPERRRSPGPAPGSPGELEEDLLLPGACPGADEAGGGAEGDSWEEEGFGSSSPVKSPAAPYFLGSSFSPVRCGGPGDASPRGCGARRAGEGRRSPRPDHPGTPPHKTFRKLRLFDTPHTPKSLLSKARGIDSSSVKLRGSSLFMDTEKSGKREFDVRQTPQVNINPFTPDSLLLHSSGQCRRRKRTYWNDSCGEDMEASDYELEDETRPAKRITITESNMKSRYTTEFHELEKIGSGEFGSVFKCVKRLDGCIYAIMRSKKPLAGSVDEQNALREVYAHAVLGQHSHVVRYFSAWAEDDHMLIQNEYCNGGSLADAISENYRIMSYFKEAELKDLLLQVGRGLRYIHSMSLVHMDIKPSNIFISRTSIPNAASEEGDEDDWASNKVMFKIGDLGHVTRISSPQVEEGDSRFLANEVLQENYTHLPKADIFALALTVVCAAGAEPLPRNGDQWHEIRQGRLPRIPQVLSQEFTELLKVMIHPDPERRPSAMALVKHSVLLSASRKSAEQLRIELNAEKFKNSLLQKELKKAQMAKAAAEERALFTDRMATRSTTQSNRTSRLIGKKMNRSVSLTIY
NPY Y2 blocker: NPY-Y2 receptor antagonists, primary screen, cell-based; Neuropeptide Y receptor type 2 (Homo sapiens), P49146; NPY-Y2 expressing cells, antagonist mode; inhibition, % at 2.7 µM; 140,000 tested, 0.99% active; in the data active means inhibition above about 17%;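 further: 0% = vehicle with agonist challenge and 100% = reference antagonist with challenge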
NPY Y1 blocker: NPY-Y1 receptor antagonists, primary screen, cell-based. inhibition, % at 3.6 µM. 200,000 tested, 1% active. AID 1040, 2008. HEK293-CNG Y1 cells, membrane potential fluorescence; NPY at EC95, then isoproterenol. Neuropeptide Y receptor type 1 (Homo sapiens), P25929;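 active means inhibition above the campaign mean inhibition of all tested compounds plus 3 SD, cut at about 20% in these data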;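 further: 0% = DMSO wells given NPY plus isoproterenol and 100% = isoproterenol alone without NPY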
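Material: HEK293 cells co-expressing NPY Y1 receptor and cyclic-nucleotide gated channel. Timing: compound incubation 1 h at room temperature, readout 45 min post-stimulation. Signal: fluorescence, membrane potential probe.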
* hit, by the source's call; nt = no result shown.

SMILES	Hsp70 act	NPY1 pot ag	NPY2 pot ag	Wee1 degr inh	NPY Y2 blocker	NPY Y1 blocker
CCN(CC)S(=O)(=O)c1cccc(C(=O)N[C@@H](C)c2nc3ccccc3[nH]2)c1	-0.3	3.5	0.7	9.9*	nt	16.5
CCOC(=O)N1CCN(CC(O)COCc2ccc(OC)c(OC)c2)CC1 (stereo not given)	-0.3	-34.4	-9.9	1.1	0.8	-2.1
Cc1ccccc1-c1nc(CN2CCC(C(=O)NCc3cccs3)CC2)c(C)o1	-0.5	-36.6	0.6	4.8	7.1	4.5
CC1Cc2ccccc2N1Cc1nc2cc(Cl)ccc2c(=O)[nH]1 (stereo not given)	0.1	65.3*	61.1*	-1.1	0.5	-0.9
COCCN1Cc2cccc(C(=O)Nc3cc(C)cc(C)c3)c2C1=O	-0.1	-1.0	4.9	-1.2	1.2	5.0
CC(=O)C1=C(O)C(=O)N(c2ccc(Br)cn2)C1c1ccc(F)cc1 (stereo not given)	0.2	13.4	-9.5	10.6*	nt	-1.2
CCOC(=O)c1ccc(NS(=O)(=O)c2cnc[nH]2)cc1	-0.3	7.8	5.8	11.3*	1.3	4.2
Cc1noc(C)c1C(=O)OCC(=O)Nc1cc(Cl)ccc1Oc1ccccc1	0.0	-20.0	-15.6	-0.8	22.1*	23.2*
CC(C)(C)Nc1nc(Oc2ccc(=O)[nH]n2)nc(N2CCOCC2)n1	-0.3	24.2	9.4	9.6*	nt	-5.0
CCOC(=O)NC(=O)CSc1nnnn1-c1ccc(Cl)cc1	-0.1	15.2	5.2	0.7	1.1	6.1
Cc1csc(/C(=N/OC(=O)c2ccco2)C(N)=O)n1	nt	10.5	-4.3	7.8	nt	nt
Cc1cc2ccccc2c(=O)n1CC(=O)N1CCN(c2cccc(Cl)c2)CC1	-0.3	21.0	11.9	-1.6	3.5	0.1
O=Cc1cn[nH]c1-c1ccccc1	-0.2	8.5	-3.2	-3.2	nt	6.1
CCn1c(SCC(=O)N2CCN(c3cccc(Cl)c3)CC2)nc2ccccc2c1=O	0.0	-34.7	-8.9	-1.1	23.9*	23.9*
CCn1c2ccccc2c2cc(N=C3SC(CC(=O)Nc4ccccc4)C(=O)N3C)ccc21 (stereo not given)	-0.5	5.4	-6.9	17.0*	2.7	3.4
Cn1c(COc2cccc3ccccc23)nnc1SCC(=O)OC1CCCCC1	nt	-27.9	-27.2	9.5*	nt	nt
N#Cc1c(C(F)(F)F)cc(-c2ccc(F)cc2)nc1SCC(=O)O	-0.4	-24.0	-15.8	5.9	nt	1.3
NS(=O)(=O)c1ccc(CCNCc2cc(Br)ccc2OCc2ccccc2)cc1	-0.4	-28.8	-3.9	-2.3	13.2	16.3
CCN(CC)S(=O)(=O)c1cc(NC(=O)C(C)N2CCN(c3ccccn3)CC2)ccc1C (stereo not given)	-0.3	4.6	3.3	2.0	nt	2.6
Cc1cccc2sc(NC(=O)CN3C(=O)C4CC=CCC4C3=O)nc12 (stereo not given)	-0.2	-19.1	-16.0	-3.5	nt	0.7
CCn1c(C)cc(/C=C2/SC(=O)N(C(C)C(=O)OC)C2=O)c1C (stereo not given)	nt	4.3	-2.4	-0.4	nt	nt
Cc1ccc(C(C(=O)NC2CCCCC2)N(C(=O)Cc2c[nH]c3ccccc23)c2ccccc2C)o1 (stereo not given)	-0.3	-12.9	-3.5	6.2	1.4	3.2
COc1ccc(-c2cc(C(=O)Nc3nc4ccccc4s3)c3ccccc3n2)cc1OC	-0.2	-159.8	-141.1	0.1	27.4*	29.3*
COc1ccc(CCNC(=O)CCCn2c(SCC(N)=O)nc3cc4c(cc3c2=O)OCO4)cc1OC	0.1	22.9	-13.1	-0.8	nt	-0.2
O=C(N/N=C/c1ccc(Br)s1)c1ccc([N+](=O)[O-])cc1	-0.1	11.6	6.4	9.0*	nt	-3.2
SMILES	Hsp70 act	NPY1 pot ag	NPY2 pot ag	Wee1 degr inh	NPY Y2 blocker	NPY Y1 blocker
CCOC(=O)c1cnc2ccc(OCC)cc2c1N1CCN(c2ccccc2)CC1	0.3	-36.2	-28.5	1.9	17.4*	29.3*
O=C(c1ccc2c(c1)OCO2)N(Cc1cccs1)C1(C(=O)NC2CCCCC2)CCCCC1	-0.2	-10.2	-13.5	-2.8	37.2*	54.9*
Cc1ccsc1/C=N/NC(=O)c1ccco1	-0.3	-7.3	-3.1	2.0	3.0	0.3
CCOCCCNc1nc2ccccc2[nH]1	-0.3	7.5	-5.3	10.3*	0.0	1.3
COc1ccc(N2C(=O)C(CC(=O)Nc3ccccc3)N(Cc3ccccn3)C2=S)cc1 (stereo not given)	0.1	-18.9	4.7	9.1*	nt	-4.0
CC(=O)NC(Cc1ccc(C(C)C)cc1)C(=O)NC1CCN(C(=O)c2cccc(C)c2)CC1 (stereo not given)	-0.1	5.9	-7.4	2.6	nt	-0.2
C=CCNC(=O)COC(=O)c1ccc(C)c(NC(=O)c2ccco2)c1	-0.3	8.6	-10.8	-3.0	nt	8.6
CSc1nnc(-c2ccccc2)c(-c2ccccc2)n1	nt	9.1	20.8	8.9*	nt	nt
CC(C)(C)c1ccc(NC(=O)Nc2ccc(F)cc2)cc1	0.0	24.8	10.9	9.6*	nt	-8.2
CCn1c(COc2cccc3ccccc23)nnc1SCC(=O)OC1CCCCC1	-0.2	8.7	-6.6	-4.0	7.9	4.8
CCOc1ccccc1C(=O)Nc1ccccc1C(N)=O	-0.4	-26.6	-18.5	-0.8	3.4	0.4
COc1ccc(S(=O)(=O)N2CCCN(S(=O)(=O)c3ccc(OC)cc3C)CC2)c(C)c1	-0.2	-5.9	1.1	2.5	-0.8	-1.8
COc1cc(OC)c(S(=O)(=O)Nc2ccccc2NC(=O)CN2CCOCC2)cc1NC(C)=O	-0.3	2.2	-0.2	-0.5	nt	-0.6
COCc1[nH]nc2c1C(c1ccsc1)C(C#N)=C(N)O2 (stereo not given)	-0.1	-4.1	0.5	1.2	2.2	1.8
NS(=O)(=O)c1ccc(CCNC(=O)CSc2nc3ccsc3c(=O)n2CC2CCC(C(=O)O)CC2)cc1 (stereo not given)	-0.3	-0.2	-7.7	10.7*	nt	-3.1
O=S(=O)(c1cccs1)N1CCC(CO)(Cc2ccc(Cl)cc2)CC1	0.4	-0.9	7.2	-2.8	nt	-2.3
CCOC(=O)C1CCN(c2ncnc3c2[nH]c2cccc(OC)c23)CC1	0.1	-20.3	-2.0	1.8	-0.1	-2.0
Cc1cc(C)c(/C=N/n2c(C)cc(C)c(C#N)c2=O)c(C)c1	-0.5	-1.3	4.4	-0.8	3.5	1.3
CCOc1ccc(NC(=O)Nc2cc(OCC(F)(F)F)cc(OCC(F)(F)F)c2)cc1	-0.5	10.8	16.3	-0.9	-5.9	-5.4
COc1cc2c(cc1OC)CN(c1nc(-c3cccnc3)nc3ccccc13)CC2	-0.2	-22.4	-24.6	10.2*	nt	4.4
COc1cccc(-c2nnn(CC(=O)O)n2)c1	0.0	-47.4	-32.8	0.1	2.4	26.3*
CCCN1Cc2cccc(C(=O)Nc3ccc(C)cc3)c2C1=O	-0.2	14.8	-1.2	0.3	2.7	6.3
Cc1csc2ncnc(N3CCN(C(=O)Nc4ccc(OC(F)(F)F)cc4)CC3)c12	nt	8.0	19.2	5.0	nt	nt

Screening data: PubChem BioAssay, The Scripps Research Institute Molecular Screening Center
